One data set concerns Morganella morganii. The experiment in a line: In vitro antibacterial activity measured as minimum inhibitory concentration was evaluated on morganella morganii ATCC 8019 (Mm). Type of data set: functional. Summed up: (§1)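 Serial 2-fold agar dilution in Mueller Hinton medium, run side by side with reference quinolones. Inoculum 10^5 cfu/mL; compound range 0.007–16 µg/mL.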
In data set [1] the test system is Staphylococcus epidermidis. As to the kind of experiment: In vitro antibacterial activity measured as minimum inhibitory concentration was evaluated on Staphylococcus epidermidis ATCC 155-1 (Se). Type of data set: functional. Summed up: as §1
The test system of another data set is Bacillus subtilis. The experiment in a line: In vitro antibacterial activity measured as minimum inhibitory concentration was evaluated on Bacillus subtilis ATCC 6633(Bs). Type of data set: functional. The method in brief: as §1
The subject of another data set is Bacillus cereus. The experiment in a line: In vitro antibacterial activity measured as minimum inhibitory concentration was evaluated on Bacillus cereus ATCC 11778 (Bc). In kind it is functional. The method in brief: as §1
A further data set has as its system Klebsiella pneumoniae. As to the kind of experiment: In vitro antibacterial activity measured as minimum inhibitory concentration was evaluated on klebsiella pneumoniae ATCC 10031 (Kp). Type of data set: functional. The method in brief:
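Serial 2-fold agar dilution in Mueller Hinton medium, run side by side with reference quinolones.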

Data set [2] relates to Escherichia coli. The experiment in a line: In vivo efficacy as ED50 against Escherichia coli HM-42 by oral administration in mice. In kind it is functional. Summed up: (§2)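 Mice, 4 groups of 10, infected intraperitoneally with slightly more than the LD100 of the organism. A single oral dose was given immediately after infection, with four doses (one per group) chosen from in vitro activity. Survival was scored after one week. ED50 (total dose, mg/kg, protecting 50%) was interpolated among group survival rates.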

Another data set concerns Proteus vulgaris. The experiment in a line: In vitro antibacterial activity measured as minimum inhibitory concentration was evaluated on proteus vulgaris ATCC 8427 (Pv). Type of data set: functional. Summed up: as §1
The test system of data set [3] is Staphylococcus aureus. The experiment in a line: In vivo efficacy as ED50 against Staphylococcus aureus HS-93 by oral administration in mice. Type of data set: functional. The method in brief:
as §2

The test system of a further data set is Enterobacter cloacae. As to the kind of experiment: In vitro antibacterial activity measured as minimum inhibitory concentration, was evaluated on Enterobacter cloacae ATCC 23355 (Ecl). Type of data set: functional.
Data set [4] relates to Pseudomonas aeruginosa. As to the kind of experiment: In vivo efficacy as ED50 against Pseudomonas aeruginosa HS-116 by oral administration in mice. In kind it is functional. Summed up: as §2
Data set [5] has as its system Escherichia coli. As to the kind of experiment: In vitro antibacterial activity measured as minimum inhibitory concentration, was evaluated on Escherichia coli ATCC 23559(Ec). In kind it is functional. Summed up: as §1
Data set [6] concerns Staphylococcus aureus. As to the kind of experiment: In vitro antibacterial activity measured as minimum inhibitory concentration was evaluated on Staphylococcus aureus ATCC 25178 (Sa). In kind it is functional. Summed up:
as §1

A further data set relates to Enterococcus faecalis. As to the kind of experiment: In vitro antibacterial activity measured as minimum inhibitory concentration was evaluated on Streptococcus faecalis ATCC 10541 (Sf). In kind it is functional. Summed up:
as §1

Data set [7] has as its system Pseudomonas aeruginosa. The experiment in a line: In vitro antibacterial activity measured as minimum inhibitory concentration was evaluated on Pseudomonas aeruginosa ATCC 10145 (Pa). In kind it is functional. Summed up:
as §1

For data set [8] the following is noted: mouse, in vivo, po, 50 mg/kg.
Where [9] appears, read: Morganella morganii, ATCC 8019, read-out: MIC.
Where [10] appears, read: Staphylococcus epidermidis, ATCC 155-1, read-out: MIC.
[11] abbreviates: Bacillus subtilis, ATCC 6633, read-out: MIC.
Setting [12] is: Bacillus cereus, ATCC 11778, read-out: MIC.
The mark [13] stands for this setting: Klebsiella pneumoniae, ATCC 10031, read-out: MIC.
Setting [14] is: Escherichia coli, po, read-out: ED50.
[15] abbreviates: Proteus vulgaris, ATCC 8427, read-out: MIC.
[16] abbreviates: Staphylococcus aureus, po, read-out: ED50.
[17] abbreviates: Enterobacter cloacae, ATCC 23355, read-out: MIC.
[18] abbreviates: Pseudomonas aeruginosa, po, read-out: ED50.
Setting [19] is: Escherichia coli, ATCC 23559, read-out: MIC.
The mark [20] stands for this setting: Staphylococcus aureus, ATCC 25178, read-out: MIC.
[21] abbreviates: Enterococcus faecalis, ATCC 10541, read-out: MIC.
[22] abbreviates: Pseudomonas aeruginosa, ATCC 10145, read-out: MIC.

In brackets after ≈: the same amount, converted by molar mass.

For the compound `CC1C(N)CN1c1c(F)cc2c(=O)c(C(=O)O)cn(-c3ccc(F)cc3F)c2c1F` (centres undefined), the MIC – broadly, the least concentration at which growth counts as inhibited – with Morganella morganii (setting [9]) was 0.12 µg/mL (≈ 0.285 µM); in [1] (setting [10]) it was 0.12 µg/mL (≈ 0.285 µM); with Bacillus subtilis (setting [11]) it was 0.06 µg/mL (≈ 0.142 µM); with Bacillus cereus (setting [12]), 0.12 µg/mL (≈ 0.285 µM); in the data set on Klebsiella pneumoniae (setting [13]) it was 0.06 µg/mL (≈ 0.142 µM); in the data set on Proteus vulgaris (setting [15]), 0.5 µg/mL (≈ 1.19 µM). Further, the MIC in the data set on Enterobacter cloacae (setting [17]) stood at 0.06 µg/mL (≈ 0.142 µM); in the data set on Escherichia coli [5] (setting [19]), 0.06 µg/mL (≈ 0.142 µM); in the data set with Staphylococcus aureus [6] (setting [20]), 0.12 µg/mL (≈ 0.285 µM); in the data set on Enterococcus faecalis (setting [21]), 1 µg/mL (≈ 2.37 µM); with Pseudomonas aeruginosa [7] (setting [22]), 1 µg/mL (≈ 2.37 µM). The figures for the ED50 in the data set on Escherichia coli [2] (setting [14]), in the data set on Staphylococcus aureus [3] (setting [16]) and in the data set on Pseudomonas aeruginosa [4] (setting [18]) were 2.3 mg/kg, 10 mg/kg and 61 mg/kg, respectively.
As to `C[C@@H]1[C@@H](N)CN1c1c(F)cc2c(=O)c(C(=O)O)cn3c2c1OC[C@@H]3C`, the MIC with Morganella morganii (setting [9]) is 0.12 µg/mL (≈ 0.345 µM); in data set [1] (setting [10]), 0.25 µg/mL (≈ 0.72 µM); with Bacillus subtilis (setting [11]), 0.12 µg/mL (≈ 0.345 µM); in the data set on Bacillus cereus (setting [12]), 0.5 µg/mL (≈ 1.44 µM); in the data set with Klebsiella pneumoniae (setting [13]), 0.06 µg/mL (≈ 0.173 µM); in the data set on Proteus vulgaris (setting [15]), 0.5 µg/mL (≈ 1.44 µM). In addition, the MIC in the data set with Enterobacter cloacae (setting [17]) came to 0.25 µg/mL (≈ 0.72 µM); in the data set on Escherichia coli [5] (setting [19]), 0.25 µg/mL (≈ 0.72 µM); with Staphylococcus aureus [6] (setting [20]), 0.25 µg/mL (≈ 0.72 µM); with Enterococcus faecalis (setting [21]), 1 µg/mL (≈ 2.88 µM); in the data set on Pseudomonas aeruginosa [7] (setting [22]) it was 4 µg/mL (≈ 11.5 µM). In addition, the ED50 (usually the dose at which the effect has come halfway, by size or by number of responders) came out at 50 mg/kg in the data set with Escherichia coli [2] (setting [14]), 46.1 mg/kg in the data set on Staphylococcus aureus [3] (setting [16]) and 53 mg/kg in the data set on Pseudomonas aeruginosa [4] (setting [18]).
As for `C[C@H]1[C@H](N)CN1c1c(F)cc2c(=O)c(C(=O)O)cn(C3CC3)c2c1F` (single isomer, unassigned), the MIC (in the data set on Morganella morganii (setting [9]); in data set [1] (setting [10]); in the data set on Bacillus subtilis (setting [11]); in the data set on Klebsiella pneumoniae (setting [13]); in the data set with Enterobacter cloacae (setting [17]); with Escherichia coli [5] (setting [19])) was 0.015 µg/mL (≈ 0.0429 µM) in each case. In addition, in the data set on Staphylococcus aureus [6] (setting [20]), the MIC stood at 0.015 µg/mL (≈ 0.0429 µM). For the same compound, the ED50 in the data set on Escherichia coli [2] (setting [14]) was found to be 1 mg/kg; in the data set on Staphylococcus aureus [3] (setting [16]) it was 3.5 mg/kg; in the data set with Pseudomonas aeruginosa [4] (setting [18]), 18 mg/kg. Besides, the AUC – broadly, concentration integrated over time – in [8] stood at 21800 ng·h/mL.
On to `C[C@@H]1[C@@H](N)CN1c1c(F)cc2c(=O)c(C(=O)O)cn(C3CC3)c2c1F` (stereo in doubt; 22), for which the MIC in the data set with Morganella morganii came to 0.03 µg/mL (≈ 0.0859 µM); in data set [1] it was 0.06 µg/mL (≈ 0.172 µM); against Bacillus subtilis it was 0.03 µg/mL (≈ 0.0859 µM); with Bacillus cereus, 0.06 µg/mL (≈ 0.172 µM); with Klebsiella pneumoniae, 0.03 µg/mL (≈ 0.0859 µM); in the data set on Proteus vulgaris it was 0.06 µg/mL (≈ 0.172 µM). In addition, the MIC in the data set with Enterobacter cloacae is 0.03 µg/mL (≈ 0.0859 µM); in the data set on Escherichia coli [5], 0.015 µg/mL (≈ 0.0429 µM); in the data set with Staphylococcus aureus [6] it was 0.06 µg/mL (≈ 0.172 µM); against Enterococcus faecalis, 0.25 µg/mL (≈ 0.716 µM); in the data set with Pseudomonas aeruginosa [7], 0.25 µg/mL (≈ 0.716 µM). Also, the figures for the ED50 with Escherichia coli [2], in the data set with Staphylococcus aureus [3] and in the data set on Pseudomonas aeruginosa [4] were 2 mg/kg, 9 mg/kg and 22 mg/kg, respectively.
In the case of `C[C@@H]1[C@H](N)CN1c1c(F)cc2c(=O)c(C(=O)O)cn(C3CC3)c2c1F` (stereo in doubt; 23), the MIC with Morganella morganii (setting [9]) is 0.12 µg/mL (≈ 0.344 µM); in data set [1] (setting [10]) it was 0.12 µg/mL (≈ 0.344 µM); with Bacillus subtilis (setting [11]) it was 0.06 µg/mL (≈ 0.172 µM); in the data set on Bacillus cereus (setting [12]), 0.12 µg/mL (≈ 0.344 µM); in the data set with Klebsiella pneumoniae it was 0.12 µg/mL (≈ 0.344 µM); against Proteus vulgaris, 0.25 µg/mL (≈ 0.716 µM). The MIC with Enterobacter cloacae (setting [17]) stood at 0.06 µg/mL (≈ 0.172 µM); in the data set on Escherichia coli [5] (setting [19]) it was 0.06 µg/mL (≈ 0.172 µM); with Staphylococcus aureus [6] (setting [20]), 0.12 µg/mL (≈ 0.344 µM); with Enterococcus faecalis (setting [21]), 1 µg/mL (≈ 2.86 µM); with Pseudomonas aeruginosa [7] (setting [22]), 1 µg/mL (≈ 2.86 µM). The values for the ED50 in the data set on Escherichia coli [2] (setting [14]), with Staphylococcus aureus [3] and in the data set with Pseudomonas aeruginosa [4] (setting [18]) were 6.2 mg/kg, 18.6 mg/kg and 123 mg/kg, respectively.
Take `C[C@@H]1[C@H](N)CN1c1c(F)cc2c(=O)c(C(=O)O)cn(C3CC3)c2c1F` (stereo in doubt; 23c): the MIC against Morganella morganii came to 0.06 µg/mL (≈ 0.172 µM); in data set [1] it was 0.12 µg/mL (≈ 0.344 µM); against Bacillus subtilis, 0.03 µg/mL (≈ 0.0859 µM); in the data set with Bacillus cereus, 0.06 µg/mL (≈ 0.172 µM); against Klebsiella pneumoniae, 0.03 µg/mL (≈ 0.0859 µM); in the data set on Proteus vulgaris, 0.12 µg/mL (≈ 0.344 µM). The MIC came out at 0.03 µg/mL (≈ 0.0859 µM) in the data set with Enterobacter cloacae; 0.03 µg/mL (≈ 0.0859 µM) with Escherichia coli [5]; 0.06 µg/mL (≈ 0.172 µM) with Staphylococcus aureus [6]; 0.5 µg/mL (≈ 1.43 µM) in the data set on Enterococcus faecalis; 0.5 µg/mL (≈ 1.43 µM) against Pseudomonas aeruginosa [7]. The ED50 came out at 6.1 mg/kg with Escherichia coli [2], 5.4 mg/kg with Staphylococcus aureus [3] and 117 mg/kg in the data set on Pseudomonas aeruginosa [4].
Turning to `O=C(O)c1cn(C2CC2)c2cc(N3CCNCC3)c(F)cc2c1=O` [CIPROFLOXACIN], the ED50 in the data set with Escherichia coli [2] (setting [14]) stood at 3 mg/kg; in the data set on Pseudomonas aeruginosa [4] (setting [18]), 70 mg/kg. For the same compound, the AUC in [8] is 2300 ng·h/mL.

These data come from ChEMBL document CHEMBL1128288, “7-Azetidinylquinolones as antibacterial agents. 3. Synthesis, properties and structure-activity relationships of the stereoisomers containing a 7-(3-amino-2-methyl-1-azetidinyl) moiety” (J Med Chem, 1995).
